We go through 32 compounds from ChEMBL document CHEMBL2413031, “Synthesis and tubulin-binding properties of non-symmetrical click C5-curcuminoids” (Bioorg Med Chem, 2013).

Activity calls are given as the source filed them. The calls are words filed in the database; no cut-off is given here.

The test system of assay [1] is MeWo. In words: Cytotoxicity against human MeWo cells assessed as cell viability at 10 uM after 48 hrs by MTT assay relative to vehicle-treated control. Format: functional. Conditions: read-out: Activity. The procedure, abridged: (§1)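 MeWo melanoma cells (DMEM, 10% FBS, 2 mM L-glutamine, penicillin/streptomycin 100 µg/mL) grown 48 h with or without compound. Washed twice in Locke's solution (HEPES pH 7.6), then MTT 250 µg/mL for 90 min. Screening at 10 µM fixed concentration against untreated control. Concentration–response: mean + S.D. of 8–16 replicates from 4 separate experiments.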
Background: Tetrazolium dyes change colour on reduction, which living cells bring about.

For assay [2], the system named is MeWo. The experiment in a line: Cytotoxicity against human MeWo cells assessed as cell viability after 48 hrs by MTT assay. The format is functional, cell-based. The procedure, abridged: as §1
For assay [3], the target named is T1, Tubulin (Homo sapiens) (UniProt P68371+Q9H4B7+P0DPH7+P68366+Q13509+Q71U36+P04350+Q3ZCM7+P07437+P68363+Q9BQE3+Q6PEY2+Q13885+Q9BVA1+Q9BUF5). The experiment in a line: Inhibition of alpha-tubulin polymerization in human MeWo cells at 3 X IC50 after 16 hrs by immunofluorescence microscopic analysis. Format: cell-based. The method in brief:
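MeWo cells on glass coverslips, drug-treated at 3× IC50, 16 h per the legend (24 h in methods). Stained with anti-tubulin (1:1000, 20 min RT), Alexa 488 secondary and nuclear dye, imaged at 63× oil. Representative of three experiments.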

A short description of assay [4]: Cytotoxicity against human SH-SY5Y cells assessed as cell viability after 48 hrs by MTT assay. Format: functional, cell-based. The method in brief:
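SH-SY5Y neuroblastoma cells in 50% DMEM/50% F-12 with 10% FBS, treated 48 h across a concentration range. Viability by MTT: cells washed twice in Locke's solution (pH 7.6), then 90 min with MTT 250 µg/mL. Mean + S.D. of 8–16 replicates from 4 separate experiments.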

The test system of assay [5] is MeWo. The experiment in a line: Antitubulinic activity in human MeWo cells assessed as blockade in G2/M phase at 3 X IC50 after 16 hrs by propidium iodide staining-based FACS analysis. The format is functional, cell-based. The procedure, abridged: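 MeWo cells (DMEM, 10% FBS, 2 mM L-glutamine, pen/strep) exposed 16 h to vehicle or compound. Washed once in PBS, then fixed in ice-cold 30:70 PBS/EtOH and held at −20 °C before DNA-content flow cytometry. Histograms shown are representative of three separate experiments.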
For orientation: In flow cytometry, cells or beads pass a laser one at a time.

The target in assay [6] is T1, Tubulin (Homo sapiens). In words: Inhibition of alpha-tubulin polymerization in human MeWo cells at 3 X IC50 after 16 hrs by Western blot analysis in presence of paclitaxel. Format: cell-based. The procedure, abridged: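 MeWo cells in flasks, treated 16 h at 3× IC50 or left untreated. Trypsinised and lysed 10 min at RT in hypotonic buffer (20 mM Tris-HCl pH 6.8, 1 mM MgCl2, 2 mM EGTA, 0.5% NP-40, protease inhibitors) containing paclitaxel. Equal protein centrifuged 13000 rpm, 15 min. Pellet (polymerized) and supernatant (free) α-tubulin compared by SDS-PAGE/western blot, chemiluminescence. Three experiments; CA-4 positive control.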

As for `COc1cc(/C=C/C(O)=C/C(=O)c2ccc(O)c(OC)c2)ccc1O`, the viability at 10 µM in the assay with MeWo [1] was found to be 97%.

`COc1cc(-c2cc(/C=C/c3cc(OC)c(OC)c(OC)c3)n[nH]2)ccc1O`: the viability at 10 µM in the assay on MeWo [1] worked out at 75%.

Regarding `COc1cc(/C=C/C(O)=C/C(=O)c2ccc(O)cc2)cc(OC)c1`, the viability at 10 µM in the assay with MeWo [1] amounted to 90%.

As to `COc1ccc(/C=C/C(O)=C/C(=O)c2ccc(O)c(OC)c2)cc1`, the viability at 10 µM in the assay with MeWo [1] was determined as 84%.

Regarding `O=C(/C=C(O)/C=C/c1ccc(O)cc1)c1ccccc1`, the viability at 10 µM with MeWo [1] was found to be 90%.

On to `COc1cc(/C=C/C(O)=C/C(=O)c2ccccc2)cc(OC)c1`, for which, in the assay on MeWo [1], the viability at 10 µM was 92%.

As to `COc1cc(/C=C/c2cc(-c3ccc(O)c(OC)c3)[nH]n2)ccc1O`, the IC50 (in general, the midpoint of a concentration-inhibition curve) amounted to 3.7 µM in the assay on MeWo [2] and 4 µM in assay [4]. Also, the inhibition entry at Tubulin (Homo sapiens) [3] and on Tubulin (Homo sapiens) [6] was “Active” each time. Moreover, in the assay on MeWo [5], the result was Active. In addition, in the assay with MeWo [1], the viability at 10 µM worked out at 36%.

With `COc1cc(/C=C/c2cc(-c3ccccc3)[nH]n2)cc(OC)c1`, the viability at 10 µM in the assay on MeWo [1] stood at 90%.

Turning to `COc1cc(/C=C/C(O)=C/C(=O)c2ccc(O)c(OC)c2)cc(OC)c1`, the viability at 10 µM with MeWo [1] is 88%.

Regarding `COc1cc(/C=C/C(O)=C/C(=O)c2ccc(O)cc2)ccc1O`, in the assay with MeWo [1], the viability at 10 µM came out at 89%.

On to `COc1cc(/C=C/C(O)=C/C(=O)c2ccccc2)cc(OC)c1OC`, for which the viability at 10 µM with MeWo [1] was found to be 93%.

Consider `COc1cc(/C=C/C(=O)CC(=O)/C=C/c2ccc(O)c(OC)c2)ccc1O` [CURCUMIN], for which the figures for the IC50 (in the assay with MeWo [2]; in assay [4]) were 35.5 µM and 11.4 µM, respectively. Moreover, the inhibition entry at Tubulin (Homo sapiens) [3] and at Tubulin (Homo sapiens) [6] was “Active” throughout. Besides, in the assay on MeWo [5], the outcome was Active. Moreover, the viability at 10 µM in the assay on MeWo [1] is 90%.

On to `COc1ccc(/C=C/C(O)=C/C(=O)c2ccccc2)cc1`, for which the viability at 10 µM with MeWo [1] was 90%.

On to `Oc1ccc(/C=C/c2cc(-c3ccc(O)cc3)[nH]n2)cc1`, for which the viability at 10 µM in the assay with MeWo [1] came out at 87%.

As to `COc1ccc(/C=C/c2cc(-c3ccc(O)cc3)[nH]n2)cc1`, the viability at 10 µM with MeWo [1] stood at 81%.

On to `COc1cc(/C=C/c2cc(-c3ccc(O)cc3)[nH]n2)ccc1O`, for which the viability at 10 µM in the assay with MeWo [1] was 69%.

With `COc1cc(/C=C/c2cc(-c3ccc(O)cc3)[nH]n2)cc(OC)c1OC`, in the assay with MeWo [1], the viability at 10 µM was found to be 85%.

Regarding `COc1cccc(/C=C/c2cc(-c3ccc(O)c(OC)c3)[nH]n2)c1`, the IC50 came to 3.6 µM in the assay with MeWo [2] and 10.6 µM in assay [4]. Besides, the inhibition result at Tubulin (Homo sapiens) [3] and on Tubulin (Homo sapiens) [6] was “Active” each time. In addition, the result in the assay with MeWo [5] was Active. In the assay with MeWo [1], the viability at 10 µM turned out to be 27%.

`COc1cc(/C=C/c2cc(-c3ccc(O)c(OC)c3)[nH]n2)cc(OC)c1`: the IC50 was found to be 4.8 µM in the assay with MeWo [2] and 11.8 µM in assay [4]. Further, the inhibition result at Tubulin (Homo sapiens) [3] and on Tubulin (Homo sapiens) [6] was “Active” each time. In the assay on MeWo [5], the outcome was Active. Further, in the assay with MeWo [1], the viability at 10 µM came to 43%.

Consider `O=C(/C=C(O)/C=C/c1ccc(O)cc1)c1ccc(O)cc1`, for which, in the assay on MeWo [1], the viability at 10 µM came out at 77%.

For the compound `COc1cc(/C=C/c2cc(-c3ccc(O)cc3)[nH]n2)cc(OC)c1`, the IC50 stood at 5.7 µM in the assay with MeWo [2] and 10.6 µM in assay [4]. In addition, the inhibition result at Tubulin (Homo sapiens) [3] and at Tubulin (Homo sapiens) [6] was “Active” in each case. Moreover, the result in the assay on MeWo [5] was Active. For the same compound, the viability at 10 µM with MeWo [1] was 38%.

Take `COc1cc(/C=C/C(O)=C/C(=O)c2ccc(O)cc2)cc(OC)c1OC`: in the assay with MeWo [1], the viability at 10 µM is 85%.

For `COc1cc(/C=C/c2cc(-c3ccccc3)[nH]n2)ccc1O`, the viability at 10 µM in the assay on MeWo [1] was determined as 51%.

Regarding `COc1ccc(/C=C/c2cc(-c3ccc(O)c(OC)c3)[nH]n2)cc1`, the viability at 10 µM with MeWo [1] came to 92%.

As to `COc1ccc(/C=C/C(O)=C/C(=O)c2ccc(O)cc2)cc1`, in the assay with MeWo [1], the viability at 10 µM came to 93%.

For `COc1cc(/C=C/c2cc(-c3ccccc3)[nH]n2)cc(OC)c1OC`, in the assay with MeWo [1], the viability at 10 µM was determined as 89%.

Consider `COc1cc(C(=O)/C=C(O)/C=C/c2ccc(O)cc2)ccc1O`, for which the viability at 10 µM in the assay with MeWo [1] is 98%.

Consider `COc1cc(/C=C/C(O)=C/C(=O)c2ccccc2)ccc1O`, for which the viability at 10 µM in the assay with MeWo [1] turned out to be 90%.

Take `COc1ccc(/C=C/c2cc(-c3ccccc3)[nH]n2)cc1`: in the assay with MeWo [1], the viability at 10 µM was 92%.

Consider `Oc1ccc(/C=C/c2cc(-c3ccccc3)[nH]n2)cc1`, for which, in the assay on MeWo [1], the viability at 10 µM came to 98%.

Consider `COc1cc(-c2cc(/C=C/c3ccc(O)cc3)n[nH]2)ccc1O`, for which the viability at 10 µM with MeWo [1] came to 95%.

As for `COc1cc(C(=O)/C=C(O)/C=C/c2cc(OC)c(OC)c(OC)c2)ccc1O`, the viability at 10 µM in the assay with MeWo [1] turned out to be 89%.
